Published values pooled from the literature.
Protocols differ between the studies behind these lines.
Cell line: NCI-H226
Effect on: cell growth or viability

COC(=O)/C=C/C=C/c1ccc2c(c1)OCO2  IC50 (SRB): 99.1 µM
O=C1NCCc2[nH]c(-c3ccncc3)cc21  IC50: > 10 µM
CCCCc1n(Cc2ccc3ccccc3n2)cc[n+]1Cc1ccc2ccccc2n1  TGI (SRB): 13.6 µM
O=C(/C=C/C=C/c1ccc2c(c1)OCO2)N1CCCCC1  IC50 (SRB): 83.7 µM
COc1ccc(C(=O)/C=C/c2cccc(Br)c2)cc1S(N)(=O)=O  GI50 (SRB; 48 h): 2.8 µM
Cc1cc(C)n(C(=S)[S][Au][PH](CCCCCC[PH]([Au][S]C(=S)n2nc(C)cc2C)(c2ccccc2)c2ccccc2)(c2ccccc2)c2ccccc2)n1  GI50 (SRB): 2.52 µM
COc1ccc(C(=O)/C=C/c2cccc(Cl)c2)cc1S(N)(=O)=O  GI50 (SRB; 48 h): 2.8 µM
COc1ccc(-c2ccc(-c3ccc(C(=N)N)nc3)s2)cc1Cl  GI50 (SRB): 1.92 µM
c1ccc2cc(Cn3cc[n+](Cc4ccc5ccccc5c4)c3)ccc2c1  TGI (SRB): 14.3 µM
CC(=O)O[C@H]1C(=O)[C@@]2(C)[C@H]([C@H](OC(=O)c3ccccc3)[C@]3(O)C[C@H](OC(=O)[C@H](O)[C@@H](NC(=O)c4ccccc4)c4ccccc4)C(C)=C1C3(C)C)[C@]1(OC(C)=O)CO[C@@H]1C[C@@H]2O  IC50 (SRB): 0.0043 µM
Cc1n(Cc2ccc3ccccc3n2)cc[n+]1Cc1ccc2ccccc2c1  TGI (SRB): 10.9 µM
COc1ccc(C(=O)/C=C/c2ccccc2Br)cc1S(N)(=O)=O  inhibition (SRB; 10 µM): 79%
c1ccc(-c2n(Cc3ccc4ccccc4c3)cc[n+]2Cc2ccc3ccccc3c2)cc1  TGI (SRB): 2.97 µM
COc1ccc(C(=O)/C=C/c2ccc3ccccc3c2)cc1S(N)(=O)=O  GI50 (SRB; 48 h): 2.3 µM
COc1ccc(-c2ccc(-c3ccc(C(=N)N)nc3)s2)cc1  GI50 (SRB): 1.81 µM
COc1ccc(C(=O)/C=C/c2cc3c(cc2Br)OCO3)cc1S(N)(=O)=O  GI50 (SRB; 48 h): 2.8 µM
NC(=O)c1cc(Cl)ccc1NC(=O)COc1ccccc1  GI50 (SRB): > 100 µM
